The nature of data set [1]: Cmax in Crl:CD(SD) rat at 1 mg/kg, po by LC-MS/MS analysis. Also noted: route oral, dose 1 mg/kg. In kind it is ADME, organism-based. The note with it: in vivo. In a few lines:
(§1)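 Male animals dosed orally with a suspension in 0.5% MC. Blood was taken into EDTA 2K capillaries and plasma was stored frozen. Plasma was mixed with methanol/acetonitrile (1:1) plus internal standard, centrifuged, and drug was measured by LC-MS/MS. AUC0-inf was obtained by the trapezoidal rule, extrapolated with kel from the terminal phase. t1/2 = ln2/kel.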

Data set [2] relates to Mus musculus. The experiment in a line: Cardioprotective activity in C57BL/6 mouse model of LAD coronary artery ligation-induced myocardial infarction assessed as reduction in heart weight at 0.3 mg/kg, po and measured after 28 days. It counts as functional, organism-based. Particulars: time 28.0 day. The method, boiled down: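 Male C57BL/6 mice (10-12 weeks) underwent permanent LAD ligation under ketamine/xylazine, with shams having an untightened suture. Compound (0.3 mg/kg/d) or vehicle was given by oral gavage once daily (5 mL/kg) from post-MI day 4 for 24 days. Endpoints were taken at 28 days post-MI; scar length was quantified from LV cross sections.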

Data set [3] is described as follows: AUC (0 to infinity) in BALB/cCrSlc mouse at 1 mg/kg, po by LC-MS/MS analysis. It counts as ADME, organism-based. Also noted: time infinity, route oral, dose 1 mg/kg. Particulars: in vivo. The method, boiled down:
as §1

A short description of data set [4]: AUC (0 to infinity) in cynomolgus monkey at 3 mg/kg, po by LC-MS/MS analysis. In kind it is ADME, organism-based, Macaca fascicularis. Also noted: time infinity, route oral, dose 3 mg/kg. Particulars: in vivo. The method, boiled down: as §1
A short description of data set [5]: AUC (0 to infinity) in Crl:CD(SD) rat at 1 mg/kg, po by LC-MS/MS analysis. It counts as ADME, organism-based. Also noted: time infinity, route oral, dose 1 mg/kg. The note with it: in vivo. In a few lines:
as §1

In a further data set the target is T1, fMet-Leu-Phe receptor (Homo sapiens, UniProt P21462).
T1 sequence (P21462 whole entry): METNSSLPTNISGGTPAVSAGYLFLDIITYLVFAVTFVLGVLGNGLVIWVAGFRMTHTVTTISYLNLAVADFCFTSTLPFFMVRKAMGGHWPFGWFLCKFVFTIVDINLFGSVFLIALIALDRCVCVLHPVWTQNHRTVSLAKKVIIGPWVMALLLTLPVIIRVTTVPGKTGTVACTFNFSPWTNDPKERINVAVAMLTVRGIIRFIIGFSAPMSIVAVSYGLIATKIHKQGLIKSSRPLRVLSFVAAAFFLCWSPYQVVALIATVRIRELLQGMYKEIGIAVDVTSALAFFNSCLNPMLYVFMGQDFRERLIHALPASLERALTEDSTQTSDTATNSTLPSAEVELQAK
Nature of the data set: Agonist activity at human FPR1 expressed in HEK 293 cells co-expressing Galpha15 measured every 1.5 sec for 80 sec by Fluo-4 NW staining based scanning fluorometric method. In kind it is cell-based, HEK293.

Data set [6] deals with Mus musculus. Nature of the data set: Antiinflammatory activity in mouse assessed as increase in LPS-induced IL-10 expression at 0.3 mg/kg, po.

Activity calls are given as the source filed them. The calls are words filed in the database; no cut-off is given here.

One may read the Cmax as the maximum level reached in the sampled fluid or tissue. One may read the AUC(0-inf) as total exposure, with the tail of the curve extrapolated. The term EC50 denotes the concentration at which the effect is half-maximal. For `COc1cc(F)c([C@@H]2CNC(=O)[C@H]2NC(=O)Nc2ccccc2)c(F)c1` [BMS-986235], the concentration in data set [1] peaked (Cmax) at 240 nM. Further, the outcome in the data set with Mus musculus [2] and with Mus musculus [6] was Active. Besides, the figures for the AUC(0-inf) in data set [3], in data set [4] and in data set [5] were 0.12 µM·h, 5.8 µM·h and 0.64 µM·h, respectively. Further, the EC50 at fMet-Leu-Phe receptor is 2.8 µM.

These data come from ChEMBL document CHEMBL4725241, “Discovery of BMS-986235/LAR-1219: A Potent Formyl Peptide Receptor 2 (FPR2) Selective Agonist for the Prevention of Heart Failure” (J Med Chem, 2020).
